From ChEMBL document CHEMBL1155793, “Phenyl phosphotriester derivatives of AZT: variations upon the SATE moiety” (Bioorg Med Chem, 2008)
pEC50: −log10 of the molar value. Converted amounts (≈) assume the structure as drawn.

Assays:
[1] = tested on: Human immunodeficiency virus 1; assay: Antiviral activity against HIV1 infected human CEM-SS cells; format: functional, organism-based; conditions: Human immunodeficiency virus 1, CEM-SS
[2] = Cytotoxicity against human CEM-SS cells; format: cell-based
[3] = tested on: Human immunodeficiency virus 1; assay: Antiviral activity against HIV1 infected human MT4 cells; format: functional, organism-based; conditions: Human immunodeficiency virus 1, MT4
[4] = Cytotoxicity against human MT4 cells; format: cell-based
[5] = tested on: Human immunodeficiency virus 1; assay: Antiviral activity against HIV1 infected human thymidine kinase-deficient CEM cells; format: functional, organism-based; conditions: Human immunodeficiency virus 1, CCRF-CEM
[6] = Cytotoxicity against human thymidine kinase-deficient CEM cells; format: cell-based, CCRF-CEM
[7] = Lipophilicity, log P of the compound; format: physicochemical; conditions: octanol/water
How it was run: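 Log P values were calculated with software, not measured experimentally.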

[8] = Stability in human CEM-SS cell culture medium; format: ADME, cell-based
How it was run: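 Compound at an initial 50 µM was incubated in culture medium of 90% RPMI 1640 plus 10% fetal calf serum, heat-inactivated 30 min at 56 °C. Analysis was by on-line ISRP-cleaning HPLC (0–80% acetonitrile in 20 mM TEAA pH 6.9, 267 nm) with HPLC/MS or co-injection identification. Half-lives came from pseudo-first-order exponential fits. Mean of three experiments.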

[9] = Stability in human CEM-SS cell extracts; format: ADME, cell-based
How it was run: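 CEM-SS cell extracts were incubated with compound at an initial 50 µM. Samples were analysed by on-line ISRP-cleaning HPLC (0–80% acetonitrile gradient in 20 mM TEAA pH 6.9, detection 267 nm), with metabolites identified by HPLC/MS or co-injection. Half-lives came from pseudo-first-order mono- or polyexponential regression. Mean of three experiments.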

[10] = Chemical stability in water at pH 6.8; format: physicochemical
How it was run: (§1)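 Compound at an initial 50 µM was incubated in water (pH 6.8) or RPMI 1640 (pH 7.5). Samples were analysed by on-line ISRP-cleaning HPLC: TEAA 20 mM pH 6.9 wash, then 0–80% acetonitrile gradient, UV 267 nm. Products were identified by HPLC/MS or co-injection. Half-lives came from pseudo-first-order mono- or polyexponential fits of peak areas. Mean of two experiments.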

[11] = Chemical stability in RPMI1640 medium at pH 7.5; format: physicochemical; how it was run: as §1
[12] = Aqueous solubility of the compound; format: physicochemical

SMILES	pEC50 [1]	CC50 [2]	pEC50 [3]	CC50 [4]	pEC50 [5]	CC50 [6]	logP ([7]; read-out: logP)	half-life [8]	half-life [9]	half-life [10]	half-life [11]	solubility [12]	logP [7]
Cc1cn([C@H]2C[C@H](N=[N+]=[N-])[C@@H](COP(=O)(OCCSC(=O)[C@@H](N)C(C)C)Oc3ccccc3)O2)c(=O)[nH]c1=O (stereo partly specified)	9.00	> 120000 nM	8.40	> 120000 nM	4.09	> 120000 nM	2	< 0.0167 h	< 0.0167 h	1820 h	< 0.0167 h	–	–
Cc1cn([C@H]2C[C@H](N=[N+]=[N-])[C@@H](COP(=O)(OCCSC(=O)C(C)(C)CO)Oc3ccccc3)O2)c(=O)[nH]c1=O (stereo partly specified)	8.22	> 130000 nM	7.52	> 130000 nM	5.41	> 130000 nM	2	331 h	14.8 h	–	–	6640 µg/mL (≈ 11.4 mM)	–
Cc1cn([C@H]2C[C@H](N=[N+]=[N-])[C@@H](COP(=O)(OCCSC(=O)C(C)(CO)CO)Oc3ccccc3)O2)c(=O)[nH]c1=O (stereo partly specified)	7.92	> 150000 nM	7.13	> 150000 nM	< 4.00	> 150000 nM	2	211 h	178 h	–	–	60600 µg/mL (≈ 101 mM)	–
Cc1cn([C@H]2C[C@H](N=[N+]=[N-])[C@@H](COP(=O)(OCCSC(=O)C(C)(C)C)Oc3ccccc3)O2)c(=O)[nH]c1=O (stereo partly specified)	7.82	> 10000 nM	6.09	> 10000 nM	6.35	> 10000 nM	–	607 h	1.5 h	–	–	57 µg/mL (≈ 0.1 mM)	2
Cc1cn([C@H]2C[C@H](N=[N+]=[N-])[C@@H](COP(=O)(OCCSC(=O)C(C)(C)NC(=O)OC(C)(C)C)Oc3ccccc3)O2)c(=O)[nH]c1=O (stereo partly specified)	–	–	–	–	–	–	–	338 h	40.8 h	> 480 h	> 288 h	–	–
Cc1cn([C@H]2C[C@H](N=[N+]=[N-])[C@@H](COP(=O)(OCCSC(=O)[C@@H](NC(=O)OC(C)(C)C)C(C)C)Oc3ccccc3)O2)c(=O)[nH]c1=O (stereo partly specified)	–	–	–	–	–	–	–	197 h	106 h	> 960 h	> 216 h	–	–
Cc1cn([C@H]2C[C@H](N=[N+]=[N-])[C@@H](COP(=O)(OCCSC(=O)C(C)(C)N)Oc3ccccc3)O2)c(=O)[nH]c1=O (stereo partly specified)	8.05	> 120000 nM	7.27	> 120000 nM	4.05	> 120000 nM	2	< 0.0167 h	0.133 h	> 144 h	0.1 h	–	–
Cc1cn([C@H]2C[C@H](N=[N+]=[N-])[C@@H](CO)O2)c(=O)[nH]c1=O [ZIDOVUDINE]	8.52	> 100000 nM	7.82	> 100000 nM	< 4.00	> 100000 nM	–	–	–	–	–	–	–
